Measurements taken from ChEMBL document CHEMBL3997809, “Design and synthesis of a new series of 3,5-disubstituted isoxazoles active against Trypanosoma cruzi and Leishmania amazonensis” (Eur J Med Chem, 2017).
Calls of active or inactive are those of the source. No cut-off for these calls is given here.

How the values were obtained:
[1] = test system: Trypanosoma cruzi; assay: Growth inhibition of Trypanosoma cruzi Tulahuen amastigote forms infected in human THP1 cells at 100 uM after 48 hrs relative to control; type: functional; conditions: THP-1, 48 h, read-out: GI
In short: (§1)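 PMA-differentiated THP-1 macrophages (4.0 × 10^4 cells/well, 100 ng/ml, 72 h) infected with trypomastigotes at 2:1 parasite/cell overnight at 37 °C. Washed, then 24 h more for amastigote transformation. Compounds added in triplicate for 48 h at 37 °C, 5% CO2. Read-out: CPRG 100 µM with 0.1% NP-40 for 16 h, OD 570/630 nm. Negative control DMSO 1%.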

[2] = test system: Trypanosoma cruzi; assay: Trypanocidal activity against Trypanosoma cruzi Tulahuen trypomastigote forms at 3.9 to 250 uM after 72 hrs by MTT assay; type: functional
In short: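 Culture-derived Tulahuen trypomastigotes raised from infected L929 cells, 1.5 × 10^6 parasites/well. Compounds serially diluted from 250 to 3.9 µM, incubated 72 h at 37 °C, 5% CO2. Viability by MTT, OD 540 nm after dissolving formazan in DMSO. Negative control DMSO 1%.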

[3] = test system: Trypanosoma cruzi; assay: Trypanocidal activity against Trypanosoma cruzi Tulahuen amastigote forms infected in human THP1 cells after 48 hrs; type: functional, cell-based; conditions: THP-1, 48 h; in short: as §1
[4] = Cytotoxicity against human THP1 cells assessed as reduction in cell viability after 72 hrs by MTT assay; type: cell-based; conditions: THP-1 cells
In short: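 PMA-differentiated THP-1 cells exposed to serial dilutions from 15.6 to 500 µM for 72 h at 37 °C, 5% CO2. Viability by MTT reduction to formazan, dissolved in DMSO, OD 540 nm. Gives CC50.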

[5] = Selectivity index, ratio of CC50 for human THP1 cells to IC50 for Trypanosoma cruzi Tulahuen amastigote forms infected in human THP1 cells; type: toxicity, cell-based; conditions: read-out: Ratio CC50/IC50
In short: (§2)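 Ratio of CC50 from the 72 h MTT assay in PMA-differentiated THP-1 cells to IC50 against intracellular amastigotes in THP-1 cells measured by CPRG read-out after 48 h.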

[6] = test system: Leishmania amazonensis; assay: Growth inhibition of Leishmania amazonensis MHOM/BR/77/LTB0016 amastigote forms expressing beta-galactosidase infected in human THP1 cells at 100 uM after 48 hrs relative to control; type: functional; conditions: for inhibition of growth at 100 µM: MHOM/BR/77/LTB0016, THP-1, 48 h, read-out: GI
In short: (§3)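 THP-1 cells seeded at 4.0 × 10^4 cells/well and differentiated with PMA 100 ng/ml for 72 h. Promastigotes (4-day culture) opsonized 1 h at 34 °C in RPMI-1640 with 10% heat-inactivated human B+ serum. Infection at 10:1 parasite/cell for 3 h at 34 °C, washed, then 24 h for amastigote transformation. Compound treatment in triplicate for 48 h at 34 °C. Read-out: CPRG 100 µM with 0.1% NP-40, 16 h, OD 570/630 nm. Negative control DMSO 1%.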

[7] = test system: Leishmania amazonensis; assay: Antileishmanial activity against Leishmania amazonensis MHOM/BR/77/LTB0016 amastigote forms expressing beta-galactosidase infected in human THP1 cells after 48 hrs; type: functional, cell-based; conditions: MHOM/BR/77/LTB0016, THP-1, 48 h; in short: as §3
[8] = target: Trypanothione reductase (Trypanosoma cruzi, UniProt P28593); assay: Inhibition of Trypanosoma cruzi trypanothione reductase expressed in Escherichia coli BL21(DE3) using T(S)2 as substrate incubated for 30 mins in presence of NADPH measured for 30 mins
In short: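 Enzyme purified by affinity chromatography. Then T(S)2 1 µM and compound in DMSO added, 30 min at 27 °C, followed by further DTNB. A412 followed for 30 min. Negative control DMSO 1%.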

[9] = test system: Leishmania amazonensis; assay: Growth inhibition of Leishmania amazonensis MHOM/BR/77/LTB0016 amastigote forms expressing beta-galactosidase infected in human THP1 cells at 2 uM after 48 hrs relative to control; type: functional; conditions: MHOM/BR/77/LTB0016, THP-1, 48 h, read-out: GI; in short: as §3
[10] = Selectivity index, ratio of CC50 for human THP1 cells to IC50 for Leishmania amazonensis MHOM/BR/77/LTB0016 amastigote forms expressing beta-galactosidase infected in human THP1 cells; type: toxicity, cell-based; conditions: read-out: Ratio CC50/IC50; in short: as §2
[11] = test system: Trypanosoma cruzi; assay: Growth inhibition of Trypanosoma cruzi Tulahuen amastigote forms infected in human THP1 cells at 20 uM after 48 hrs relative to control; type: functional; conditions: THP-1, 48 h, read-out: GI; in short: as §1
[12] = test system: Leishmania infantum; assay: Growth inhibition of Leishmania infantum MHOM/BR/74/PP75 amastigote forms expressing beta-galactosidase infected in human THP1 cells at 50 uM after 48 hrs relative to control; type: functional; conditions: MHOM/BR/74/PP75, THP-1, 48 h, read-out: GI; in short: as §3
[13] = test system: Trypanosoma cruzi; assay: Growth inhibition of Trypanosoma cruzi Tulahuen amastigote forms infected in human THP1 cells at 100 uM using compound after 1 week storage measured after 48 hrs; type: functional, cell-based
[14] = Chemical stability in DMSO after 1 week by mass spectrometric analysis; type: physicochemical; conditions: 168 h
[15] = test system: Trypanosoma cruzi; assay: Antitrypanosomal activity against Trypanosoma cruzi trypomastigote forms; type: functional

Chain of Trypanothione reductase (P28593 whole entry): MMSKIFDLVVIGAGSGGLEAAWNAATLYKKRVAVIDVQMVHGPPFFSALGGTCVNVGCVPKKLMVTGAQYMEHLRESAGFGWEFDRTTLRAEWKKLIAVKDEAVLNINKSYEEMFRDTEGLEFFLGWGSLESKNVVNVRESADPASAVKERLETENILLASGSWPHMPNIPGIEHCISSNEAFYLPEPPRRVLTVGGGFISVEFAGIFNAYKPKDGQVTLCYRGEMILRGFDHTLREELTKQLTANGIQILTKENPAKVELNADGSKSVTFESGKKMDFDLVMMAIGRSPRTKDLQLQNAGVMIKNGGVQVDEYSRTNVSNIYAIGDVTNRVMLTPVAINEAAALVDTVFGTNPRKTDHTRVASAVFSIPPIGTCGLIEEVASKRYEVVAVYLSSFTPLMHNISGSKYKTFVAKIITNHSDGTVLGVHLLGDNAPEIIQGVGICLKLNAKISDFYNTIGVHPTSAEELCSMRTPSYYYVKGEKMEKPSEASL

| Compound | IC50 [7] [µM] | inhibition of growth at 100 µM [1] [%] | Activity [2] | IC50 [3] [µM] | CC50 at 72 h [4] [µM] | inhibition of growth at 100 µM [6] [%] | further results |
| --- | --- | --- | --- | --- | --- | --- | --- |
| COc1ccc(-c2cc(CO)on2)cc1OC |  | 0 | inactive |  |  |  |  |
| OCc1ccc(-c2cc(-c3ccc4c(c3)OCO4)no2)cc1 |  | 65 | inactive | 5.26 | 70.2 | 0 | selectivity ratio [5]: 13.3; IC50 [8]: > 100 µM |
| c1ccc(-c2cc(-c3ccc4c(c3)OCO4)no2)cc1 |  | 64.8 | inactive | 23 | > 500 |  | selectivity ratio [5]: > 21.7; growth inhibition (GI) [6]: inactive |
| CC(C)(C)OC(=O)Nc1ccc(-c2cc(-c3ccccc3)no2)cc1 |  | 0 | inactive |  |  |  |  |
| OCc1cc(-c2ccc3c(c2)OCO3)no1 |  | 1.95 | inactive | > 100 |  |  |  |
| C[C@@H]1[C@H](O)[C@@H](C)/C=C/C=C/C=C/C=C/C=C/C=C/C=C/[C@H](O[C@@H]2O[C@H](C)[C@@H](O)[C@H](N)[C@@H]2O)C[C@@H]2O[C@](O)(C[C@@H](O)C[C@@H](O)[C@H](O)CC[C@@H](O)C[C@@H](O)CC(=O)O[C@H]1C)C[C@H](O)[C@H]2C(=O)O [AMPHOTERICIN B] | 0.14 |  |  |  | 27.9 |  | inhibition of growth at 2 µM [9]: 81.6%; selectivity ratio [10]: 199 |
| O=C(Cn1ccnc1[N+](=O)[O-])NCc1ccccc1 [BENZNIDAZOLE] |  |  |  |  | > 500 |  | inhibition of growth at 20 µM [11]: 85.9%; selectivity ratio [5]: > 49.1 |
| OCc1ccc(-c2cc(-c3ccccc3)no2)cc1 |  | 7.01 | inactive | > 100 |  |  |  |
| O=[N+]([O-])c1ccc(-c2cc(-c3ccc(CO)cc3)on2)cc1 |  | 15.9 | inactive | > 100 |  |  |  |
| O=C(O)c1cc(-c2ccccc2)no1 |  | 0 | inactive |  |  |  |  |
| OCc1cc(-c2ccc(F)cc2)no1 | > 100 | 8.27 | inactive | > 100 |  | 3.35 |  |
| COc1ccc(-c2cc(CN=[N+]=[N-])on2)cc1 |  | 60.4 | inactive |  | < 15.6 |  | growth inhibition (GI) [13]: inactive; Stability [14]: Unstable |
| OCc1ccc(-c2cc(-c3ccc(F)cc3)no2)cc1 |  | 10.6 | inactive | > 100 |  |  |  |
| Nc1ccc(-c2cc(-c3ccccc3)no2)cc1 |  | 73 | inactive | 90.4 | 407 |  | selectivity ratio [5]: 4.5 |
| COc1cc([C@@H]2O[C@@H](c3cc(OC)c(OC)c(OC)c3)[C@H](C)[C@H]2C)cc(OC)c1OC [GRANDISIN] |  |  |  |  |  |  | IC50 [15]: 3.7 µM |
| O=[N+]([O-])c1ccc(-c2cc(CO)on2)cc1 | > 100 | 12.2 | inactive | > 100 |  | 4.98 |  |
| c1ccc(-c2cc(-c3ccccc3)on2)cc1 [3,5-DIPHENYLISOXAZOLE] | > 100 | 29.4 | inactive | > 100 |  | 6.03 |  |
| COc1ccc(-c2cc(CO)on2)cc1 |  | 9.32 | inactive | > 100 |  |  |  |
| OCc1cc(-c2ccccc2)no1 |  | 7.57 | inactive | > 100 |  |  |  |
| CC(=O)Nc1ccc(-c2cc(-c3ccccc3)no2)cc1 |  | 0 | inactive |  |  |  |  |
| COc1ccc(-c2cc(-c3ccc(CO)cc3)on2)cc1OC |  | 14.2 | inactive | > 100 |  |  |  |
| COc1ccc(-c2cc(-c3ccc(CO)cc3)on2)cc1 |  | 5.77 | inactive | > 100 |  |  |  |
| COc1ccc([C@H]2O[C@@H](c3ccc(OC)c(OC)c3)[C@@H](C)[C@@H]2C)cc1OC |  |  |  |  |  |  | IC50 [15]: 2.3 µM |

Further lines, with some results ahead:

| IC50 [7] [µM] | Compound | inhibition of growth at 100 µM [1] [%] | Activity [2] | IC50 [3] [µM] | CC50 at 72 h [4] [µM] | inhibition of growth at 100 µM [6] [%] | further results |
| --- | --- | --- | --- | --- | --- | --- | --- |
| > 100 | Cc1ccc(-c2cc(-c3ccc4c(c3)OCO4)no2)cc1 | 81.7 | inactive | 1.74 | 81.3 | 28.1 | selectivity ratio [5]: 46.7; IC50 [8]: > 100 µM |
| > 100 | CC(=O)OC[C@H]1O[C@H](OCc2cc(-c3ccccc3)no2)[C@H](OC(C)=O)[C@@H](OC(C)=O)[C@@H]1OC(C)=O | 1.16 | inactive | > 100 |  | 2.06 |  |
| > 100 | CC(=O)OC[C@H]1O[C@H](OCc2cc(-c3ccc4c(c3)OCO4)no2)[C@H](OC(C)=O)[C@@H](OC(C)=O)[C@@H]1OC(C)=O | 3.15 | inactive | > 100 |  | 2.05 |  |
| > 100 | OC[C@H]1O[C@H](OCc2cc(-c3ccc4c(c3)OCO4)no2)[C@H](O)[C@@H](O)[C@@H]1O | 2.93 | inactive | > 100 |  | 3.82 |  |
| 5.08 | ClCc1ccc(-c2cc(-c3ccc4c(c3)OCO4)no2)cc1 | 95.8 | inactive | 1.13 | 182 | 57.7 | selectivity ratio [5]: 161; selectivity ratio [10]: 35.8; inhibition of growth at 50 µM [12]: 9.01%; IC50 [8]: > 100 µM |
| > 100 | CC(=O)OCc1ccc(-c2cc(-c3ccc4c(c3)OCO4)no2)cc1 | 47.6 | inactive | 23.2 | > 500 | 15.7 | selectivity ratio [5]: > 21.5 |
| > 100 | OC[C@H]1O[C@H](OCc2cc(-c3ccccc3)no2)[C@H](O)[C@@H](O)[C@@H]1O | 7.3 | inactive | > 100 |  | 4.57 |  |
